Consider 49 compounds from ChEMBL document CHEMBL1141931, “Synthesis and evaluation of new antimalarial phenylurenyl chalcone derivatives” (J Med Chem, 2005).

In assay [1] the test system is Plasmodium falciparum. The assay can be described thus: Inhibitory concentration against Plasmodium falciparum. The format is functional, organism-based. Put shortly: (§1)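 Chloroquine-resistant P. falciparum cultures were exposed to a range of compound concentrations for 48 h, starting at the ring stage. New ring forms were counted by FACS (flow cytometry), and parasitemia was compared with untreated controls to derive IC50.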

In assay [2] the target is T1, Falcipain 2 (Plasmodium falciparum, UniProt Q9N6S8).
T1 sequence (Q9N6S8 whole entry): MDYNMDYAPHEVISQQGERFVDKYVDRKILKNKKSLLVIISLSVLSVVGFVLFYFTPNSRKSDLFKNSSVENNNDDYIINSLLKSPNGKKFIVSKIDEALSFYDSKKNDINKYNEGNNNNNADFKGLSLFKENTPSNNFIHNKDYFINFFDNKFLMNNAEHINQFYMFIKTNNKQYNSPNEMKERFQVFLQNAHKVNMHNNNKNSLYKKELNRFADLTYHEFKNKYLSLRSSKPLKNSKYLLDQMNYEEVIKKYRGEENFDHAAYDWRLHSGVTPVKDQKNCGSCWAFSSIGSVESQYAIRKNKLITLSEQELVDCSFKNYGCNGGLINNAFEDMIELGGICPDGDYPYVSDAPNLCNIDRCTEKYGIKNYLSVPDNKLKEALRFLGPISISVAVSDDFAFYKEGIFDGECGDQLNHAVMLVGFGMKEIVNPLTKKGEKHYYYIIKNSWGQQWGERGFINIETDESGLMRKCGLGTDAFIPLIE
The assay can be described thus: Inhibitory concentration against recombinant Falcipain-2.

Assay [3] relates to Plasmodium falciparum. The assay can be described thus: Inhibitory concentration against Plasmodium falciparum in FACS. The format is functional, organism-based. Put shortly:
as §1

For assay [4], the species on record is Mus musculus. The assay can be described thus: Inhibition of hemoglobin hydrolysis in mice (Mus musculus) infected with Plasmodium berghei at 5 uM. Format: functional.
Assay [5] concerns the target T1, Falcipain 2. The assay can be described thus: Inhibitory concentration against falcipain-2; No significant effect impaired solubility.
The species named for assay [6] is Mus musculus. The experiment in a line: Inhibition of hemoglobin hydrolysis in mice (Mus musculus) infected with Plasmodium berghei at 10 uM. The format is functional.
The species entered for assay [7] is Mus musculus. The assay can be described thus: Inhibition of hemoglobin hydrolysis in mice (Mus musculus) infected with Plasmodium berghei at 100 uM. Format: functional.
The target in assay [8] is T2, Histidine-rich protein PFHRP-II (Plasmodium falciparum) (UniProt P05227).
T2 sequence (whole entry): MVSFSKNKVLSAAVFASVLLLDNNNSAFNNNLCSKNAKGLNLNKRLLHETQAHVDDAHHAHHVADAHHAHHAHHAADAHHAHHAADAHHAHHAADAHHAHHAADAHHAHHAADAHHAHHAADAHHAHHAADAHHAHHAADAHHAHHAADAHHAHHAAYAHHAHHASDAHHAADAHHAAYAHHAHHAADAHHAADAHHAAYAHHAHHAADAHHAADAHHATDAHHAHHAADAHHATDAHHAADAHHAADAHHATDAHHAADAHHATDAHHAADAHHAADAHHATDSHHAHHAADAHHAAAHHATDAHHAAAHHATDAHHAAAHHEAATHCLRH
To be noted: Plasmodium berghei; 100 uM.

For `COc1ccc(NC(=O)Nc2ccc(C(=O)/C=C/c3ccc4c(c3)OCO4)cc2)cc1`, the half-maximal inhibitory concentration (IC50) (as a rule, the concentration that inhibits the measured activity by half) in the assay on Plasmodium falciparum [1] was more than 10 µM.

Regarding `O=C(Nc1ccc(Cl)cc1)Nc1ccc(C(=O)/C=C/c2ccc(Cl)cc2)cc1`, the IC50 at Falcipain 2 [2] was 2.6 µM; in the assay on Plasmodium falciparum [3], 10 µM.

As for `O=C(Nc1ccc(Cl)cc1)Nc1ccc(C(=O)/C=C/c2ccc(F)cc2F)cc1`, in the assay filed under Mus musculus [4], the Inhibition – broadly, the change of the read-out against control, counted positive when it falls – is given as 33.04%. The 50% inhibitory concentration (IC50) on Falcipain 2 [2] came out at 2.6 µM; with Plasmodium falciparum [3], 8 µM.

As for `Cc1ccc(/C=C/C(=O)c2cccc(NC(=O)Nc3ccccc3)c2)cc1`, in the assay listed under Mus musculus [4], the Inhibition was determined as 74.93%. The figures for the 50% inhibitory concentration (IC50) entry against Falcipain 2 [5] and in the assay on Plasmodium falciparum [3] were “No significant effect” and 2.74 µM, respectively.

In the assay on Plasmodium falciparum [1], `O=C(Nc1ccccc1)Nc1ccc(C(=O)/C=C/c2ccc(Cl)cc2Cl)cc1` displayed an IC50 of more than 10 µM.

Compound `O=C(Nc1ccccc1)Nc1ccc(C(=O)/C=C/c2ccc(F)cc2F)cc1` yielded an IC50 in the assay with Plasmodium falciparum [1] of more than 10 µM.

For the compound `COc1cc(/C=C/C(=O)c2ccc(NC(=O)Nc3ccc(Cl)cc3)cc2)cc(OC)c1OC`, the IC50 at Falcipain 2 [2] stood at 1.8 µM; in the assay with Plasmodium falciparum [3], 3 µM.

Take `COc1ccc(NC(=O)Nc2ccc(C(=O)/C=C/c3cc(OC)c(OC)c(OC)c3)cc2)cc1`: the 50% inhibitory concentration (IC50) in the assay with Plasmodium falciparum [1] was more than 10 µM.

In the assay on Plasmodium falciparum [1], `O=C(Nc1ccccc1)Nc1ccc(C(=O)/C=C/c2ccc3c(c2)OCO3)cc1` yielded an IC50 of more than 10 µM.

`COc1ccc(NC(=O)Nc2ccc(C(=O)/C=C/c3ccc(F)cc3)cc2)cc1` had an IC50 in the assay with Plasmodium falciparum [1] of more than 10 µM.

In the assay on Plasmodium falciparum [1], `O=C(Nc1ccccc1)Nc1ccc(C(=O)/C=C/c2ccccc2)cc1` came in with a 50% inhibitory concentration (IC50) of more than 10 µM.

`CN(C)c1ccc(/C=C/C(=O)c2cccc(NC(=O)Nc3ccccc3)c2)cc1` yielded an IC50 in the assay with Plasmodium falciparum [1] of more than 10 µM.

Turning to `Cc1ccc(/C=C/C(=O)c2ccc(NC(=O)Nc3ccccc3)cc2)cc1`, in the assay on Plasmodium falciparum [1], the IC50 was more than 10 µM.

In the assay listed under Mus musculus [6], `CC(C)CC(=O)N[C@H](C(=O)N[C@H](C(=O)N[C@@H](CC(C)C)[C@@H](O)CC(=O)N[C@@H](C)C(=O)N[C@@H](CC(C)C)[C@@H](O)CC(=O)O)C(C)C)C(C)C` [PEPSTATIN] came in with an Inhibition of 91.91%.

`COc1ccc(/C=C/C(=O)c2ccc(NC(=O)Nc3ccc(Cl)cc3)cc2)c(OC)c1`: the IC50 with Plasmodium falciparum [1] was more than 10 µM.

Take `O=C(Nc1ccccc1)Nc1ccc(C(=O)/C=C/c2ccccn2)cc1`: in the assay on Plasmodium falciparum [1], the 50% inhibitory concentration (IC50) is more than 10 µM.

In the assay filed under Mus musculus [4], `O=C(Nc1ccccc1)Nc1cccc(C(=O)/C=C/c2ccc(Cl)cc2Cl)c1` came in with an Inhibition of 60.72%. Besides, the results for the IC50 result against Falcipain 2 [5] and in the assay on Plasmodium falciparum [3] were “No significant effect” and 2.14 µM, respectively.

As to `COc1ccc(NC(=O)Nc2ccc(C(=O)/C=C/c3ccc(F)cc3F)cc2)cc1`, the IC50 in the assay on Plasmodium falciparum [1] is more than 10 µM.

For `COc1cccc(/C=C/C(=O)c2cccc(NC(=O)Nc3ccccc3)c2)c1OC`, in the assay with Plasmodium falciparum [1], the IC50 is more than 10 µM.

For `COc1ccc(/C=C/C(=O)c2cccc(NC(=O)Nc3ccccc3)c2)c(OC)c1`, the IC50 in the assay with Plasmodium falciparum [1] was more than 10 µM.

`CC(C)C[C@H](NC(=O)[C@H]1O[C@@H]1C(=O)O)C(=O)NCCCCN=C(N)N` [E-64]: the figures for the half-inhibitory concentration (IC50) on Falcipain 2 [2] and in the assay with Plasmodium falciparum [3] were 0.058 µM and 2.5 µM, respectively.

For the compound `Cc1ccc(/C=C/C(=O)c2ccc(NC(=O)Nc3ccc(Cl)cc3)cc2)cc1`, the half-maximal inhibitory concentration (IC50) in the assay on Plasmodium falciparum [1] was more than 10 µM.

On to `O=C(Nc1ccccc1)Nc1cccc(C(=O)/C=C/c2ccc(Br)cc2)c1`, for which, in the assay filed under Mus musculus [4], the Inhibition stood at 66.58%. Besides, the IC50 entry at Falcipain 2 [5] was “No significant effect”; in the assay with Plasmodium falciparum [3] it was 2.1 µM.

`COc1ccc(NC(=O)Nc2ccc(C(=O)/C=C/c3ccc(OC)cc3OC)cc2)cc1` displayed an IC50 with Plasmodium falciparum [1] of more than 10 µM.

In the case of `O=C(Nc1ccccc1)Nc1cccc(C(=O)/C=C/c2ccc(Cl)cc2)c1`, the IC50 with Plasmodium falciparum [1] was more than 10 µM.

Take `O=C(Nc1ccc(Cl)cc1)Nc1ccc(C(=O)/C=C/c2ccc3c(c2)OCO3)cc1`: the IC50 on Falcipain 2 [2] is 2.5 µM; in the assay on Plasmodium falciparum [3], 10 µM.

For the compound `O=C(Nc1ccccc1)Nc1cccc(C(=O)/C=C/c2ccc(F)cc2)c1`, in the assay on Plasmodium falciparum [1], the half-inhibitory concentration (IC50) is more than 10 µM.

In the assay on Plasmodium falciparum [1], `O=C(Nc1ccc(Cl)cc1)Nc1ccc(C(=O)/C=C/c2ccc(F)cc2)cc1` registered an IC50 of more than 10 µM.

Consider `COc1cc(/C=C/C(=O)c2cccc(NC(=O)Nc3ccccc3)c2)cc(OC)c1OC`, for which the Inhibition in the assay listed under Mus musculus [4] is on record as 51.45%. For the same compound, the half-maximal inhibitory concentration (IC50) entry is “No significant effect” against Falcipain 2 [5] and 1.76 µM in the assay on Plasmodium falciparum [3].

`O=C(Nc1ccccc1)Nc1cccc(C(=O)/C=C/c2ccc3c(c2)OCO3)c1` displayed an IC50 in the assay on Plasmodium falciparum [1] of more than 10 µM.

Take `COc1ccc(/C=C/C(=O)c2ccc(NC(=O)Nc3ccccc3)cc2)c(OC)c1`: the IC50 in the assay on Plasmodium falciparum [1] is more than 10 µM.

The compound `CC(=O)N[C@@H](CC(C)C)C(=O)N[C@@H](CC(C)C)C(=O)N[C@H](C=O)CCCNC(=N)N` [LEUPEPTIN] showed an Inhibition in the assay filed under Mus musculus [6] of 87.02%. The IC50 amounted to 0.0058 µM at Falcipain 2 [2] and 6.26 µM with Plasmodium falciparum [3].

In the case of `COc1ccc(NC(=O)Nc2ccc(C(=O)/C=C/c3ccccc3)cc2)cc1`, the IC50 with Plasmodium falciparum [1] was more than 10 µM.

Turning to `COc1ccc(NC(=O)Nc2ccc(C(=O)/C=C/c3ccc(Cl)cc3)cc2)cc1`, the IC50 in the assay with Plasmodium falciparum [1] is more than 10 µM.

Take `O=C(Nc1ccccc1)Nc1ccc(C(=O)/C=C/c2ccc(F)cc2)cc1`: in the assay with Plasmodium falciparum [1], the concentration for half-maximal inhibition (IC50) was more than 10 µM.

Consider `CCN(CC)CCCC(C)Nc1ccnc2cc(Cl)ccc12` (centres undefined) [CHLOROQUINE], for which the Inhibition in the assay listed under Mus musculus [7] is 5.15%. The inhibition (as a rule, the change of the read-out against control, counted positive when it falls) in assay [8] came to 86.6%.

Compound `COc1ccc(/C=C/C(=O)c2ccc(NC(=O)Nc3ccc(Cl)cc3)cc2)cc1` registered an IC50 in the assay on Plasmodium falciparum [1] of more than 10 µM.

In the case of `O=C(Nc1ccccc1)Nc1cccc(C(=O)/C=C/c2ccccc2)c1`, the half-maximal inhibitory concentration (IC50) in the assay with Plasmodium falciparum [1] was more than 10 µM.

In turn, `COc1ccc(/C=C/C(=O)c2cccc(NC(=O)Nc3ccccc3)c2)cc1OC` came in with a half-inhibitory concentration (IC50) with Plasmodium falciparum [1] of more than 10 µM.

For the compound `O=C(Nc1ccccc1)Nc1cccc(C(=O)/C=C/c2ccc(F)cc2F)c1`, the IC50 with Plasmodium falciparum [1] was more than 10 µM.

As for `COc1ccc(NC(=O)Nc2ccc(C(=O)/C=C/c3ccc(C)cc3)cc2)cc1`, the IC50 in the assay on Plasmodium falciparum [1] is more than 10 µM.

For the compound `COc1ccc(/C=C/C(=O)c2cccc(NC(=O)Nc3ccccc3)c2)cc1`, the IC50 in the assay with Plasmodium falciparum [1] is more than 10 µM.

The compound `O=C(Nc1ccccc1)Nc1ccc(C(=O)/C=C/c2ccc(Cl)cc2)cc1` yielded a 50% inhibitory concentration (IC50) with Plasmodium falciparum [1] of more than 10 µM.

In turn, `COc1ccc(/C=C/C(=O)c2ccc(NC(=O)Nc3ccccc3)cc2)cc1` yielded an IC50 in the assay with Plasmodium falciparum [1] of more than 10 µM.

Consider `COc1ccc(/C=C/C(=O)c2ccc(NC(=O)Nc3ccc(OC)cc3)cc2)cc1`, for which the half-maximal inhibitory concentration (IC50) in the assay on Plasmodium falciparum [1] is more than 10 µM.

Compound `COc1ccc(NC(=O)Nc2ccc(C(=O)/C=C/c3ccc(Cl)cc3Cl)cc2)cc1` displayed a 50% inhibitory concentration (IC50) in the assay on Plasmodium falciparum [1] of more than 10 µM.

As to `O=C(Nc1ccc(Cl)cc1)Nc1ccc(C(=O)/C=C/c2ccc(Cl)cc2Cl)cc1`, the Inhibition in the assay filed under Mus musculus [4] was determined as 60.31%. Also, the IC50 on Falcipain 2 [2] is 2.5 µM; with Plasmodium falciparum [3], 5 µM.

In the assay with Plasmodium falciparum [1], `COc1cc(/C=C/C(=O)c2ccc(NC(=O)Nc3ccccc3)cc2)cc(OC)c1OC` showed a 50% inhibitory concentration (IC50) of more than 10 µM.

Regarding `O=C(Nc1ccc(Cl)cc1)Nc1ccc(C(=O)/C=C/c2ccccc2)cc1`, the figures for the IC50 at Falcipain 2 [2] and in the assay with Plasmodium falciparum [3] were 3.8 µM and 9 µM, respectively.
